Shown are actives, neighbours in structure and some others; about 1.8% of the full set was active somewhere.
NTR1 agonist: agonists of human NTR1, primary screen, imaging, U2OS cells, beta-arrestin-GFP, high content; 0.17% of 330,000 active; activation, % at 20 µM; NTR1-U2OS beta-arrestin-GFP spot imaging, agonist mode;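 active = activation at or above 40% of the spot to cytoplasm intensity ratio, with at least 20 cells analyzed; inconclusive = wells under 20 cells, flagged as cytotoxic or low count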
AI-2 QS mod: Vibrio harveyi AI-2 quorum sensing modulators, primary screen, JMH597 strain, luminescence/OD600 ratio | 0.4% of 300,000 active | activity change, % at 7.5 µM | Vibrio harveyi JMH597 AI-2 luminescence/OD600 ratio, 9 h; hits give low values; strain lacks LuxN and CqsS sensors; 0 = neutral-control median | AID 2094, 2009; in the data active = activity change below about -75%, passing the limit was not always enough; inconclusive = no clear call, values can overlap the other calls;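 note: luminescence divided by OD600 gain over 9 h not by final OD600 alone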
MC4R ag barr: MC4R agonists recruiting beta-arrestin, primary screen, cell-based, luminescence, agonist arm of biased-ligand search; 0.98% of 360,000 active; U2OS MC4R beta-arrestin complementation; percent of melanotan II response, DMSO zero; Melanocortin receptor 4 (Homo sapiens), P32245; activation, % at 8.9 µM;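 active = activation above a per-plate cutoff, the mean activation of sample wells on that plate plus 3 SD, cut at about 8% in these data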
MC4R antagonist: MC4R antagonists of cAMP signaling, primary screen, cell-based, TR-FRET, antagonist arm of biased-ligand search | Melanocortin receptor 4 (Homo sapiens), P32245 | inhibition, % at 6.5 µM | MC4R-expressing cells, MTII-stimulated cAMP, LANCE TR-FRET | 0.48% of 360,000 active;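 active = inhibition above its plate's cutoff, the mean of tested wells on that plate plus 3 SD, cut at about 29% in these data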
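Material: U2OS-MC4R stable cell line | Reagent: Melanotan II challenge after compound preincubation | Doses: One concentration, 6.5 µM nominal | Incubation: 30-min compound preincubation, 1-h Melanotan II challenge, 1-h detection, room temperature | Signal: TR-FRET cAMP assay | Replicates: One well per compound, no replicates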
MC4R barr conf: MC4R beta-arrestin agonists, retest, confirmation, cell-based, luminescence, U2OS; shares compounds with MC4R ag barr; U2OS MC4R beta-arrestin recruitment; scaled DMSO 0%, Melanotan II 100%; activation, % at 8.9 µM; 31% of 2,400 active;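 active = mean activation across replicates above the hit cutoff set in the earlier primary screen, cut at about 8% in these data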
MOR-DOR barr ag: agonists of MOR-DOR heterodimerization, counter-screen for MC4R biased agonist project, cell-based, luminescence; shares compounds with MC4R ag barr; U2OS PathHunter beta-arrestin, beta-gal luminescence; percent of deltorphin B response, DMSO zero; activation, % at 9.2 µM; 5.8% of 2,400 active; AID 602194, 2012;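 active = mean activation across replicates exceeds the hit threshold derived in the earlier primary screen, cut at about 18% in these data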
A number is an active result; - = inactive; ? = inconclusive; . = no result shown.

SMILES	NTR1 agonist	AI-2 QS mod	MC4R ag barr	MC4R antagonist	MC4R barr conf	MOR-DOR barr ag
CC(=O)Nc1cc(-c2ccc(C(=O)N3CCOCC3)cc2)cn2c(-c3cccc(C(F)(F)F)c3)cnc12	.	.	-	-	.	.
O=C(COC(=O)c1ccc2[nH]c3c(c2c1)CCCC3)Nc1ccc(Cl)cc1Cl	-	-	18.4	-	10.2	-
CCc1ccc(NC(=O)CN2C(=O)CC(C)S(=O)(=O)c3ccccc32)cc1 (stereo not given)	-	-	-	-	.	.
COc1ccc(-c2ccc3oc(-c4ccc(OC)cc4)c(C#CCCO)c3c2)cc1	-	-	10.6	-	-	-
Cc1ccc(C(=O)NCCNc2nc3cc(C)c(C)cc3cc2C)cc1	-	-	15.0	-	19.8	-
O=C(CCO)c1ccc(O)cc1	-	-	-	-	.	.
COc1ccc(NC(=O)c2cc3c(Cl)nc4ccccc4c3s2)cc1OC	-	-	10.7	-	-	-
Cc1ccc(C)c(OC(=O)CN2C(=O)c3ccccc3C2=O)c1	-	-	-	-	.	.
CN(CCc1ccccc1)C(=O)c1ccc(NC(=O)Cc2cccc(NC(=O)C3CCN(C(=O)c4ccccc4)CC3)c2)cc1	.	.	-	-	.	.
COc1ccc(/C=N/NC(=O)c2ccc(COc3ccccc3Cl)o2)c(OC)c1C	-	-	17	-	18	-
CCCc1ccc(C(=O)Cn2nc(C(=O)O)c3ccccc3c2=O)cc1	-	-	10.0	-	-	-
COCC(C)n1c(C)cc(C(=O)COc2ccc(N(C)S(=O)(=O)c3ccc(NC(C)=O)cc3)cc2)c1C (stereo not given)	-	.	-	-	.	.
COc1ccccc1NC(=O)C1CCCN(S(=O)(=O)c2ccc(-n3cnnn3)cc2)C1 (stereo not given)	-	-	-	-	.	.
O=Cc1ccccc1-c1cn(CCCOCc2ccccc2)nn1	-	-	-	-	.	.
CC(=O)Nc1cc(-c2ccc(S(C)(=O)=O)cc2)cn2c(-c3ccc(F)c(Cl)c3)cnc12	.	.	20	-	17	-
Cc1ccc(Sc2c(O)c3ccccc3n(C)c2=O)cc1	.	-	-	-	.	.
O=C(Nc1cc(N2CCOCC2)ncn1)Nc1cccc2ccccc12	-	-	21.6	-	-	-
CN1C(=O)/C(=C/c2ccc(OCc3ccc(F)cc3)cc2)NC1=S	-	-	20.3	-	-	-
Cc1ccccc1OCC(=O)NCC(c1cccs1)N1CCOCC1 (stereo not given)	-	-	-	-	.	.
Cn1cccc1/C=N\NC(=O)Cc1ccc(Br)c2ccccc12	-	-	17	-	-	-
O=C(COn1nnc2ccc(Cl)cc21)NC12CC3CC(CC(C3)C1)C2	-	-	13	-	-	-
CCOC(=O)Cc1ccc(Nc2nc3cc(-c4sccc4C)sc3c(=O)n2C)cc1	.	.	14	-	-	-
Cc1ccccc1OCC(=O)N/N=C/c1cn(C)c2ccccc12	-	-	-	-	.	.
C=CCOc1ccc(/C=N/N2C(=O)C(CC(=O)Nc3ccc(F)cc3F)SC2=NC)cc1 (stereo not given)	-	-	10.9	-	-	-
O=C(Nc1ccc(Nc2ccccc2)cc1)C1CC1	-	-	-	-	.	.
SMILES	NTR1 agonist	AI-2 QS mod	MC4R ag barr	MC4R antagonist	MC4R barr conf	MOR-DOR barr ag
CCCC1Oc2ccccc2C(=O)N(CC(=O)c2ccc3c(c2)OCCO3)C1=O (stereo not given)	-	-	-	-	.	.
CC(=O)OCCCNc1cc(Sc2nc3ccccc3s2)c2nonc2c1[N+](=O)[O-]	-	-	-	-	.	.
O=C(NCc1ccco1)c1ccc(S(=O)(=O)N2CCCCC2)cc1	-	-	-	-	.	.
O=C1C2=C(NC(=S)NC2c2ccc(Cl)cc2)NC(c2ccc(Cl)cc2)N1c1ccc(Cl)cc1 (stereo not given)	-	-	18.8	-	29.2	-
O=C(Nc1ccccc1)c1cc2ccccc2c(=O)s1	-	-	12.9	-	-	-
CCc1cc(C(=O)OCC(=O)N2CCC(c3ccccc3)=N2)sc1C	-	-	-	-	.	.
S=C(c1ccccc1)N1CCN(c2ccccc2)CC1	.	.	-	-	.	.
CC(NCc1ccc(OCc2ccc(Cl)cc2)cc1)C(O)c1ccccc1 (stereo not given)	-	-	16	-	26	-
CC(NCc1cccc(OCc2ccccc2)c1)C(O)c1ccccc1 (stereo not given)	-	-	-	-	.	.
O=C(CCCNC(=O)c1ccc(Cl)cc1)Nc1ccccc1C(F)(F)F	-	-	-	-	.	.
COc1ccc(-c2ccc(/C=C3/C(=N)N4C=CSC4=NC3=O)o2)c([N+](=O)[O-])c1	.	-	20	-	-	-
COc1ccc(S(=O)(=O)Nc2ccccc2C(=O)N2CCOCC2)cc1C	-	-	-	-	.	.
COc1ccccc1OCC(=O)Nc1ccc(NC(=O)COc2ccccc2OC)cc1	-	-	18	-	23	-
CC(=O)Nc1cc(-c2ccc(S(C)(=O)=O)cc2)cn2c(-c3ccc(F)cc3)cnc12	.	.	-	-	.	.
CN(C)CCCNC(=O)c1ccccn1	-	-	-	-	.	.
N#CC1(NC(=O)COc2ccc(S(=O)(=O)N3CCCC3)cc2[N+](=O)[O-])CCCCC1	-	-	-	-	.	.
COc1ccc(OC)c(NC(=O)c2cc3c(Cl)nc4ccccc4c3s2)c1	-	-	27.8	-	-	19.1
O=C(COC(=O)c1cccc(F)c1)NC(=O)NC1CCCC1	-	.	-	-	.	.
Cc1ccc(C(=O)c2no[n+]([O-])c2C(=O)c2ccc(C)cc2)cc1	-	?	19	-	-	39
COc1ccccc1-c1cc(NC(C)=O)c2ncc(-c3cccc(C(F)(F)F)c3)n2c1	.	.	24.6	-	21.9	-
Cc1ccc(NC(=O)CCN2C(=O)C3CCCCC3C2=O)cc1[N+](=O)[O-] (stereo not given)	-	-	-	-	.	.
CCC(=O)c1ccccc1OCCCN1CCC(Cc2ccccc2)CC1	-	-	-	-	.	.
CC(C)c1ccccc1NC(=O)Nc1nc(C(N)Cc2ccc(C(F)(F)F)cc2)cs1 (stereo not given)	.	.	15.4	-	13.5	-
Cc1ccc(C(NC(=O)Nc2ccccn2)C(Cl)(Cl)Cl)cc1F (stereo not given)	-	-	-	-	.	.
Cc1ccccc1OC1(C)CCN(Cc2ccc(-c3ccccn3)cc2)C1 (stereo not given)	.	.	15.3	-	-	-
O=C(c1ccc(Cl)c(S(=O)(=O)N2CCCCC2)c1)N1CCN(Cc2ccccc2)CC1	-	-	-	-	.	.
CCC(=O)Nc1nnc(SCC(=O)c2ccc3c(c2)Cc2ccccc2-3)s1	-	-	18	-	-	-
CCn1nc(NC(=O)COC)c2cc3cccc(C)c3nc21	-	-	-	-	.	.
Cc1ccccc1OCC(=O)N/N=C/c1cn(Cc2ccccc2)c2ccccc12	-	-	33	-	12	-
C=CCOc1ccc(/C=C/C(=O)OCc2csc(CC(=O)Nc3ccccc3C)n2)cc1	-	.	15.5	-	8.7	-
